Laboratory results reported in ChEMBL document CHEMBL1122071, “Avermectin acyl derivatives with anthelmintic activity” (1982).

What was measured:
Format in all cases: functional
[1] = system: Cooperia oncophora; test: Anthelmintic efficacy against immature (EL4) Cooperia oncopphora (C.o) in sheep at dose of 0.025 mg/kg administered orally; 0-19%
Outline: (§1)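 Lambs were experimentally infected with mixed gastrointestinal nematodes: Haemonchus contortus, Ostertagia circumcincta, Trichostrongylus axei, T. colubriformis, Cooperia oncophora and Oesophagostomum columbianum. Dosing was oral, in mg/kg, with 3 sheep per dose group. An untreated infected group of 6 sheep served as reference, with worm burdens given as the geometric mean per lamb. Immature (EL4) and adult worms were scored separately.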

[2] = system: Cooperia oncophora; test: Anthelmintic efficacy against immature (EL4) Cooperia oncopphora (C.o) in sheep at dose of 0.1 mg/kg administered orally; settings: route oral; outline: as §1
[3] = system: Cooperia oncophora; test: Anthelmintic efficacy against adult Cooperia oncopphora (C.o) in sheep at dose of 0.025 mg/kg administered orally; 20-59%; outline: as §1
[4] = system: Cooperia oncophora; test: Anthelmintic efficacy against adult Cooperia oncopphora (C.o) in sheep at dose of 0.1 mg/kg administered orally; settings: route oral; outline: as §1
[5] = system: Haemonchus contortus; test: Anthelmintic efficacy against immature (EL4) Haemonchus contortus (H.c) in sheep at dose of 0.05 mg/kg administered orally; settings: route oral; outline: as §1
[6] = system: Haemonchus contortus; test: Anthelmintic efficacy against immature (EL4) Haemonchus contortus (H.c) in sheep at dose of 0.1 mg/kg administered orally; settings: route oral; outline: as §1
[7] = system: Haemonchus contortus; test: Anthelmintic efficacy against adult Haemonchus contortus (H.c) in sheep at dose of 0.025 mg/kg administered orally; settings: route oral; outline: as §1
[8] = system: Haemonchus contortus; test: Anthelmintic efficacy against adult Haemonchus contortus (H.c) in sheep at dose of 0.05 mg/kg administered orally; settings: route oral; outline: as §1
[9] = system: Haemonchus contortus; test: Anthelmintic efficacy against adult Haemonchus contortus (H.c) in sheep at dose of 0.1 mg/kg administered orally; settings: route oral
Outline: (§2)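 Lambs experimentally infected with mixed gastrointestinal nematodes (H. contortus, O. circumcincta, T. axei, T. colubriformis, C. oncophora, Oe. columbianum) were dosed orally, 1–3 sheep per dose. An untreated infected group of 6 was included, with worm burdens given as the geometric mean number of worms per lamb. Efficacy was scored against adult and, where listed, EL4 stages.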

[10] = system: Haemonchus contortus; test: Anthelmintic efficacy against immature (EL4) Haemonchus contortus (H.c) in sheep at dose of 0.025 mg/kg administered orally; settings: route oral; outline: as §1
[11] = system: Oesophagostomum columbianum; test: Anthelmintic efficacy against Oseophagostomum columbianum (Oe. c) in sheep at dose of 0.05 mg/kg administered orally; settings: route oral; outline: as §1
[12] = system: Oesophagostomum columbianum; test: Anthelmintic efficacy against Oseophagostomum columbianum (Oe. c) in sheep at dose of 0.1 mg/kg administered orally; settings: route oral; outline: as §2
[13] = system: Teladorsagia circumcincta; test: Anthelmintic efficacy against immature (EL4) Ostertagia circumcincta (O. c) in sheep at dose of 0.05 mg/kg administered orally; settings: route oral; outline: as §1
[14] = system: Teladorsagia circumcincta; test: Anthelmintic efficacy against immature (EL4) Ostertagia circumcincta (O. c) in sheep at dose of 0.1 mg/kg administered orally; settings: route oral; outline: as §1
[15] = system: Teladorsagia circumcincta; test: Anthelmintic efficacy against immature (EL4) Ostertagia circumcincta (O. c) in sheep at dose of 0.025 mg/kg administered orally; 20-59%; outline: as §1
[16] = system: Teladorsagia circumcincta; test: Anthelmintic efficacy against […] (EL4) Ostertagia circumcincta (O. c) in sheep at dose of 0.025 mg/kg administered orally; 60-89%; outline: as §1
[17] = system: Teladorsagia circumcincta; test: Anthelmintic efficacy against adult Ostertagia circumcincta (O. c) in sheep at dose of 0.05 mg/kg administered orally; settings: route oral; outline: as §1
[18] = system: Teladorsagia circumcincta; test: Anthelmintic efficacy against adult Ostertagia circumcincta (O. c) in sheep at dose of 0.1 mg/kg administered orally; settings: route oral; outline: as §2
[19] = system: Trichostrongylus axei; test: Anthelmintic efficacy against Trichostrongylus axei (T.a) in sheep at dose of 0.025 mg/kg administered orally; 60-89%; outline: as §1
[20] = system: Trichostrongylus axei; test: Anthelmintic efficacy against Trichostrongylus axei (T.a) in sheep at dose of 0.05 mg/kg administered orally; settings: route oral; outline: as §1
[21] = system: Trichostrongylus colubriformis; test: Minimal dose necessary to eliminate > 83% of Trichostrongylus colubriformis infection in gerbils
[22] = system: Trichostrongylus colubriformis; test: Anthelmintic efficacy against Trichostrongylus colubriformis (T.c) in sheep at dose of 0.025 mg/kg administered orally; 60-89%; outline: as §1
[23] = system: Trichostrongylus colubriformis; test: Anthelmintic efficacy against Trichostrongylus colubriformis (T.c) in sheep at dose of 0.05 mg/kg administered orally; settings: route oral; outline: as §1
[24] = system: Trichostrongylus colubriformis; test: Anthelmintic efficacy against Trichostrongylus colubriformis (T.c) in sheep at dose of 0.1 mg/kg administered orally; settings: route oral; outline: as §1
[25] = system: Cooperia oncophora; test: Anthelmintic efficacy against adult Cooperia oncopphora (C.o) in sheep at dose of 0.05 mg/kg administered orally; settings: route oral; outline: as §1
[26] = system: Cooperia oncophora; test: Anthelmintic efficacy against immature (EL4) Cooperia oncopphora (C.o) in sheep at dose of 0.05 mg/kg administered orally; settings: route oral; outline: as §1
[27] = system: Trichostrongylus axei; test: Anthelmintic efficacy against Trichostrongylus axei (T.a) in sheep at dose of 0.1 mg/kg administered orally; settings: route oral; outline: as §2
[28] = system: Oesophagostomum columbianum; test: Anthelmintic efficacy against Oseophagostomum columbianum (Oe. c) in sheep at dose of 0.025 mg/kg administered orally; settings: route oral; outline: as §1
[29] = system: Cooperia oncophora; test: Anthelmintic efficacy against immature (EL4) Cooperia oncopphora (C.o) in sheep at dose of 0.025 mg/kg administered orally; 20-59%
[30] = system: Cooperia oncophora; test: Anthelmintic efficacy against immature (EL4) Cooperia oncopphora (C.o) in sheep at dose of 0.05 mg/kg administered orally; 20-59%
[31] = system: Cooperia oncophora; test: Anthelmintic efficacy against immature (EL4) Cooperia oncopphora (C.o) in sheep at dose of 0.1 mg/kg administered orally; 20-59%
[32] = system: Cooperia oncophora; test: Anthelmintic efficacy against adult Cooperia oncopphora (C.o) in sheep at dose of 0.025 mg/kg administered orally; 0-19%; outline: as §2
[33] = system: Cooperia oncophora; test: Anthelmintic efficacy against adult Cooperia oncopphora (C.o) in sheep at dose of 0.05 mg/kg administered orally; 0-19%; outline: as §2
[34] = system: Cooperia oncophora; test: Anthelmintic efficacy against adult Cooperia oncopphora (C.o) in sheep at dose of 0.1 mg/kg administered orally; 0-19%; outline: as §2
[35] = system: Haemonchus contortus; test: Anthelmintic efficacy against immature (EL4) Haemonchus contortus (H.c) in sheep at dose of 0.05 mg/kg administered orally; 60-89%
[36] = system: Haemonchus contortus; test: Anthelmintic efficacy against adult Haemonchus contortus (H.c) in sheep at dose of 0.025 mg/kg administered orally; 0-19%; outline: as §2
[37] = system: Haemonchus contortus; test: Anthelmintic efficacy against adult Haemonchus contortus (H.c) in sheep at dose of 0.05 mg/kg administered orally; 60-89%; outline: as §2
[38] = system: Haemonchus contortus; test: Anthelmintic efficacy against immature (EL4) Haemonchus contortus (H.c) in sheep at dose of 0.025 mg/kg administered orally; 20-59%
[39] = system: Oesophagostomum columbianum; test: Anthelmintic efficacy against Oseophagostomum columbianum (Oe. c) in sheep at dose of 0.025 mg/kg administered orally; 60-89%; outline: as §2
[40] = system: Oesophagostomum columbianum; test: Anthelmintic efficacy against Oseophagostomum columbianum (Oe. c) in sheep at dose of 0.05 mg/kg administered orally; 60-89%; outline: as §2
[41] = system: Teladorsagia circumcincta; test: Anthelmintic efficacy against immature (EL4) Ostertagia circumcincta (O. c) in sheep at dose of 0.05 mg/kg administered orally; 0-19%
[42] = system: Teladorsagia circumcincta; test: Anthelmintic efficacy against immature (EL4) Ostertagia circumcincta (O. c) in sheep at dose of 0.1 mg/kg administered orally; 0-19
[43] = system: Teladorsagia circumcincta; test: Anthelmintic efficacy against adult Ostertagia circumcincta (O. c) in sheep at dose of 0.025 mg/kg administered orally; 60-89%; outline: as §2
[44] = system: Teladorsagia circumcincta; test: Anthelmintic efficacy against adult Ostertagia circumcincta (O. c) in sheep at dose of 0.05 mg/kg administered orally; 60-89%; outline: as §2
[45] = system: Teladorsagia circumcincta; test: Anthelmintic efficacy against immature (EL4) Ostertagia circumcincta (O. c) in sheep at dose of 0.025 mg/kg administered orally; 0-19%
[46] = system: Trichostrongylus axei; test: Anthelmintic efficacy against Trichostrongylus axei (T.a) in sheep at dose of 0.025 mg/kg administered orally; 0-19%; outline: as §2
[47] = system: Trichostrongylus axei; test: Anthelmintic efficacy against Trichostrongylus axei (T.a) in sheep at dose of 0.05 mg/kg administered orally; 60-89%; outline: as §2
[48] = system: Trichostrongylus colubriformis; test: Anthelmintic efficacy against Trichostrongylus colubriformis (T.c) in sheep at dose of 0.025 mg/kg administered orally; 0-19%; outline: as §2
[49] = system: Trichostrongylus colubriformis; test: Anthelmintic efficacy against Trichostrongylus colubriformis (T.c) in sheep at dose of 0.05 mg/kg administered orally; 60-89%; outline: as §2

CC[C@H](C)[C@H]1O[C@]2(C=C[C@@H]1C)C[C@@H]1C[C@@H](C/C=C(\C)[C@@H](O[C@H]3C[C@H](OC)[C@@H](O[C@H]4C[C@H](OC)[C@@H](O)[C@H](C)O4)[C@H](C)O3)[C@@H](C)/C=C/C=C3\CO[C@@H]4[C@H](O)C(C)=C[C@@H](C(=O)O1)[C@]34O)O2 [ABAMECTIN COMPONENT B1A]
0.025 mg/kg: Dose [21]
>90%: Efficacy [2] | Efficacy [4] | Efficacy [5] | Efficacy [6] | Efficacy [7] | Efficacy [8] | Efficacy [9] | Efficacy [10] | Efficacy [11] | Efficacy [12] | Efficacy [13] | Efficacy [14] | Efficacy [17] | Efficacy [18] | Efficacy [20] | Efficacy [23] | Efficacy [24] | Efficacy [25] | Efficacy [26] | Efficacy [27] | Efficacy [28]
0%: Efficacy [1]
60%: Efficacy [16] | Efficacy [19] | Efficacy [22]
20%: Efficacy [3] | Efficacy [15]

CC[C@H](C)[C@H]1O[C@]2(CC(O)[C@@H]1C)C[C@@H]1C[C@@H](C/C=C(\C)[C@@H](OC3CC(OC)C(OC4CC(OC)C(O)C(C)O4)C(C)O3)[C@@H](C)/C=C/C=C3\CO[C@@H]4[C@H](OC)C(C)=C[C@@H](C(=O)O1)[C@]34O)O2 (stereo partly specified) [AVERMECTIN A2]
0.05 mg/kg: Dose [21]
60%: Efficacy [35] | Efficacy [37] | Efficacy [39] | Efficacy [40] | Efficacy [43] | Efficacy [44] | Efficacy [47] | Efficacy [49]
>90%: Efficacy [6] | Efficacy [9] | Efficacy [12] | Efficacy [18] | Efficacy [24] | Efficacy [27]
0%: Efficacy [32] | Efficacy [33] | Efficacy [34] | Efficacy [36] | Efficacy [41] | Efficacy [42] | Efficacy [45] | Efficacy [46] | Efficacy [48]
20%: Efficacy [29] | Efficacy [30] | Efficacy [31] | Efficacy [38]
